According to publication PMC2998342 (Peptides, 2009):
Where no end group is shown, it is not given here. [ ]: non-standard residue; d: D form. Met(O) = CS(=O)CC[C@H](N)C(=O)O

Assays:
[1] = target: human KCa1.1 channel (HSlo) (Homo sapiens, UniProt Q12791); assay: Whole-cell patch clamp inhibition of cloned human KCa1.1; assay type: cell-based; conditions: read-out: inhibition of outward current
Summary of the method: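 Whole-cell clamp of HEK293 stably expressing N-terminal Flag-tagged human HSlo. Pipette: KCl/EGTA/Hepes-KOH pH 7.2, 0.5 μM free Ca2+. Bath: NaCl-based pH 7.4. Steps from −80 mV to +100 mV (+10 mV, 100 ms), 5 kHz filter, P/5 leak correction, paxilline-resistant current subtracted. Toxin (50 nM) gravity-perfused; −80→+50 mV pulses every 10 s tracked onset/washout. KI from one-site fit; Kd from kinetic ratio.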

[2] = Biological activity of deprotected IbTx-D19C; conditions: after selective thiol deprotection using AgBF4; methionine sulfoxide (Met^29)
KCa1.1 = KCa1.1 (UniProt Q12791); conditions: cited from earlier work
KCa1.1, sequence (Q12791 whole entry): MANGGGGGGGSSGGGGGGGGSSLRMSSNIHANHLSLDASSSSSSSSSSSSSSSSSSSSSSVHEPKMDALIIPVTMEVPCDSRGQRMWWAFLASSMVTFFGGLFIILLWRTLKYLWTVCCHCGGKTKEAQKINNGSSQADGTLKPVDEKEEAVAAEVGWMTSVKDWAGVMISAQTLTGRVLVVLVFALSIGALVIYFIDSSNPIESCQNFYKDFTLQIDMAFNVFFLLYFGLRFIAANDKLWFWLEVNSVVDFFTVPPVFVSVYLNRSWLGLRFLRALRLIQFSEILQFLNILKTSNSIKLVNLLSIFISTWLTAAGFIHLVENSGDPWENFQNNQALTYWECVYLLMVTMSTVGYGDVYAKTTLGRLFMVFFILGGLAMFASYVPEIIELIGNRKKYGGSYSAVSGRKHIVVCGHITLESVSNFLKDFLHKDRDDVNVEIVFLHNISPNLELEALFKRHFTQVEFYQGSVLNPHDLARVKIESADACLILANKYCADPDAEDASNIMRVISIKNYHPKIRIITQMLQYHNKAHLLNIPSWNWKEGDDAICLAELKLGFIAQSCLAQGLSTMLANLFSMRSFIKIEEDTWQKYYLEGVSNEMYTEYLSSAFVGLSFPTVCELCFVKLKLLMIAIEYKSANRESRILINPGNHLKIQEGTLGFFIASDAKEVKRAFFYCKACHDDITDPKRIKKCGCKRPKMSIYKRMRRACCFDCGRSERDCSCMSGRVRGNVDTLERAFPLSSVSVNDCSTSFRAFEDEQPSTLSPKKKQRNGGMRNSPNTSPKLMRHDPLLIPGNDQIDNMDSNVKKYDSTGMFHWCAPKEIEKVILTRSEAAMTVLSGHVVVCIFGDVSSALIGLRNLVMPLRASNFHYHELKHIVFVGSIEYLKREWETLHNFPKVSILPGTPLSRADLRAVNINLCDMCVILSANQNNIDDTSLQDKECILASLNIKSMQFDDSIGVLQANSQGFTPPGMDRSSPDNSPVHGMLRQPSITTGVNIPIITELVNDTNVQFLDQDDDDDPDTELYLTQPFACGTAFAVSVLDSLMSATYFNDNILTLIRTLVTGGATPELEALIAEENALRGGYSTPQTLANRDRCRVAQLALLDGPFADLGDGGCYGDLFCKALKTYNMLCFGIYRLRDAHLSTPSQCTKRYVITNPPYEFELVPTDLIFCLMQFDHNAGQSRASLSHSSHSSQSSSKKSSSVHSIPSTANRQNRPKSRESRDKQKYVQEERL

human KCa1.1 channel (HSlo), sequence (Q12791 whole entry, the tested form may be a part): as the sequence (Q12791 whole entry) above
iberiotoxin, sequence (P24663 whole entry): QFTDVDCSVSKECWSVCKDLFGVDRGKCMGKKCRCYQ

CC(C)(O)[C@H]1O[C@H]2CC[C@@]3(C)[C@@](O)(CC[C@H]4Cc5c([nH]c6ccccc56)[C@@]43C)C2=CC1=O [Paxilline]
inhibition at 1 µM [1]: > 95%

IbTx-D19C: biologically inactive form of IbTx-D19C from AgBF4 deprotection of IbTx-D19C-Acm (QFTDVDCSVSKECWSVCKCLFGVDRGKC[Met(O)]GKKCRCYQ; ends and bridges not checked; UniProt P24663 1-37, looked up, variant D19C)
biological activity [2]: biologically inactive

iberiotoxin (from UniProt P24663)
Kd (KCa1.1): < 1 nM
